In ChEMBL document CHEMBL4152256, “Structure-activity relationship of new antimalarial 1-aryl-3-susbtituted propanol derivatives: Synthesis, preliminary toxicity profiling, parasite life cycle stage studies, target exploration, and targeted delivery” (Eur J Med Chem, 2018):

Key:
[1] = Selectivity index, ratio of CC50 for human HepG2A16 cells by MTT assay to IC50 for multidrug-resistant Plasmodium falciparum FCR-3; format: toxicity; details: HepG2A16 cells, read-out: Ratio CC50/IC50
Summary of the method: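 HepG2-A16 human hepatoma cells were tested by MTT viability assay to give CC50. Blood-stage activity was measured against the multidrug-resistant P. falciparum FCR-3 strain by [3H]-hypoxanthine incorporation to give IC50. SI = CC50 HepG2 / FCR-3 IC50.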

Plasmodium falciparum [2] = experiment: Antiplasmodial activity against chloroquine-sensitive Plasmodium falciparum 3D7 by [3H]-hypoxanthine incorporation assay; format: functional, organism-based; details: Plasmodium falciparum, 3D7
Summary of the method: (§1)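 Blood-stage P. falciparum 3D7 and FCR-3 were tested by a modified [3H]-hypoxanthine incorporation assay. Chloroquine was the reference in all runs.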

[3] = Cytotoxicity against human HepG2A16 cells by MTT assay; format: cell-based; details: HepG2A16 cells
Summary of the method: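 MTT viability assay on HepG2-A16 cells, giving CC50 values.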

Plasmodium falciparum [4] = experiment: Antiplasmodial activity against multidrug-resistant Plasmodium falciparum FCR-3 by [3H]-hypoxanthine incorporation assay; format: functional, organism-based, FCR-3/Gambia; details: Plasmodium falciparum, FCR-3/Gambia; summary of the method: as §1
[5] = Genotoxicity in Salmonella typhimurium TA1535 harboring pSK1002 assessed as umu gene induction at 0.004 mg/ml in absence of Sprague-Dawley rat liver S9 fraction after by SOS/umu assay relative to control; format: toxicity, organism-based; details: salmonella enterica subsp. enterica serovar typhimurium, read-out: FC
[6] = Genotoxicity in Salmonella typhimurium TA1535 harboring pSK1002 assessed as umu gene induction at 0.008 mg/ml in presence of Sprague-Dawley rat liver S9 fraction after by SOS/umu assay relative to control; format: toxicity, organism-based; details: salmonella enterica subsp. enterica serovar typhimurium, read-out: FC
[7] = Genotoxicity in Salmonella typhimurium TA1535 harboring pSK1002 assessed as umu gene induction at 0.002 mg/ml in absence of Sprague-Dawley rat liver S9 fraction after by SOS/umu assay relative to control; format: toxicity, organism-based; details: salmonella enterica subsp. enterica serovar typhimurium, read-out: FC
[8] = Genotoxicity in Salmonella typhimurium TA1535 harboring pSK1002 assessed as survival at 0.001 mg/ml in presence of Sprague-Dawley rat liver S9 fraction after by SOS/umu assay relative to control; format: toxicity, organism-based; details: salmonella enterica subsp. enterica serovar typhimurium, read-out: Survival
[9] = Genotoxicity in Salmonella typhimurium TA1535 harboring pSK1002 assessed as survival at 0.004 mg/ml in absence of Sprague-Dawley rat liver S9 fraction after by SOS/umu assay relative to control; format: toxicity, organism-based; details: salmonella enterica subsp. enterica serovar typhimurium, read-out: Survival
[10] = Genotoxicity in Salmonella typhimurium TA1535 harboring pSK1002 assessed as survival at 0.016 mg/ml in presence of Sprague-Dawley rat liver S9 fraction after by SOS/umu assay relative to control; format: toxicity, organism-based; details: salmonella enterica subsp. enterica serovar typhimurium, read-out: Survival
[11] = Genotoxicity in Salmonella typhimurium TA1535 harboring pSK1002 assessed as survival at 0.001 mg/ml in absence of Sprague-Dawley rat liver S9 fraction after by SOS/umu assay relative to control; format: toxicity, organism-based; details: salmonella enterica subsp. enterica serovar typhimurium, read-out: Survival
[12] = Genotoxicity in Salmonella typhimurium TA1535 harboring pSK1002 assessed as survival at 0.002 mg/ml in presence of Sprague-Dawley rat liver S9 fraction after by SOS/umu assay relative to control; format: toxicity, organism-based; details: salmonella enterica subsp. enterica serovar typhimurium, read-out: Survival
[13] = Genotoxicity in Salmonella typhimurium TA1535 harboring pSK1002 assessed as survival at 0.008 mg/ml in absence of Sprague-Dawley rat liver S9 fraction after by SOS/umu assay relative to control; format: toxicity, organism-based; details: salmonella enterica subsp. enterica serovar typhimurium, read-out: Survival
[14] = Genotoxicity in Salmonella typhimurium TA1535 harboring pSK1002 assessed as survival at 0.031 mg/ml in absence of Sprague-Dawley rat liver S9 fraction after by SOS/umu assay relative to control; format: toxicity, organism-based; details: salmonella enterica subsp. enterica serovar typhimurium, read-out: Survival
[15] = Genotoxicity in Salmonella typhimurium TA1535 harboring pSK1002 assessed as umu gene induction at 0.016 mg/ml in presence of Sprague-Dawley rat liver S9 fraction after by SOS/umu assay relative to control; format: toxicity, organism-based; details: salmonella enterica subsp. enterica serovar typhimurium, read-out: FC
[16] = Genotoxicity in Salmonella typhimurium TA1535 harboring pSK1002 assessed as umu gene induction at 0.004 mg/ml in presence of Sprague-Dawley rat liver S9 fraction after by SOS/umu assay relative to control; format: toxicity, organism-based; details: salmonella enterica subsp. enterica serovar typhimurium, read-out: FC
[17] = Genotoxicity in Salmonella typhimurium TA1535 harboring pSK1002 assessed as umu gene induction at 0.008 mg/ml in absence of Sprague-Dawley rat liver S9 fraction after by SOS/umu assay relative to control; format: toxicity, organism-based; details: salmonella enterica subsp. enterica serovar typhimurium, read-out: FC
[18] = Genotoxicity in Salmonella typhimurium TA1535 harboring pSK1002 assessed as survival at 0.031 mg/ml in presence of Sprague-Dawley rat liver S9 fraction after by SOS/umu assay relative to control; format: toxicity, organism-based; details: salmonella enterica subsp. enterica serovar typhimurium, read-out: Survival
[19] = Genotoxicity in Salmonella typhimurium TA1535 harboring pSK1002 assessed as umu gene induction at 0.031 mg/ml in presence of Sprague-Dawley rat liver S9 fraction after by SOS/umu assay relative to control; format: toxicity, organism-based; details: salmonella enterica subsp. enterica serovar typhimurium, read-out: FC
[20] = Genotoxicity in Salmonella typhimurium TA1535 harboring pSK1002 assessed as survival at 0.008 mg/ml in presence of Sprague-Dawley rat liver S9 fraction after by SOS/umu assay relative to control; format: toxicity, organism-based; details: salmonella enterica subsp. enterica serovar typhimurium, read-out: Survival
[21] = Genotoxicity in Salmonella typhimurium TA1535 harboring pSK1002 assessed as umu gene induction at 0.002 mg/ml in presence of Sprague-Dawley rat liver S9 fraction after by SOS/umu assay relative to control; format: toxicity, organism-based; details: salmonella enterica subsp. enterica serovar typhimurium, read-out: FC
[22] = Genotoxicity in Salmonella typhimurium TA1535 harboring pSK1002 assessed as survival at 0.016 mg/ml in absence of Sprague-Dawley rat liver S9 fraction after by SOS/umu assay relative to control; format: toxicity, organism-based; details: salmonella enterica subsp. enterica serovar typhimurium, read-out: Survival
[23] = Genotoxicity in Salmonella typhimurium TA1535 harboring pSK1002 assessed as survival at 0.002 mg/ml in absence of Sprague-Dawley rat liver S9 fraction after by SOS/umu assay relative to control; format: toxicity, organism-based; details: salmonella enterica subsp. enterica serovar typhimurium, read-out: Survival
[24] = Genotoxicity in Salmonella typhimurium TA1535 harboring pSK1002 assessed as survival at 0.004 mg/ml in presence of Sprague-Dawley rat liver S9 fraction after by SOS/umu assay relative to control; format: toxicity, organism-based; details: salmonella enterica subsp. enterica serovar typhimurium, read-out: Survival
[25] = Genotoxicity in Salmonella typhimurium TA1535 harboring pSK1002 assessed as umu gene induction at 0.001 mg/ml in presence of Sprague-Dawley rat liver S9 fraction after by SOS/umu assay relative to control; format: toxicity, organism-based; details: salmonella enterica subsp. enterica serovar typhimurium, read-out: FC
[26] = Genotoxicity in Salmonella typhimurium TA1535 harboring pSK1002 assessed as umu gene induction at 0.016 mg/ml in absence of Sprague-Dawley rat liver S9 fraction after by SOS/umu assay relative to control; format: toxicity, organism-based; details: salmonella enterica subsp. enterica serovar typhimurium, read-out: FC
[27] = Genotoxicity in Salmonella typhimurium TA1535 harboring pSK1002 assessed as umu gene induction at 0.001 mg/ml in absence of Sprague-Dawley rat liver S9 fraction after by SOS/umu assay relative to control; format: toxicity, organism-based; details: salmonella enterica subsp. enterica serovar typhimurium, read-out: FC
[28] = Genotoxicity in Salmonella typhimurium TA1535 harboring pSK1002 assessed as umu gene induction at 0.031 mg/ml in absence of Sprague-Dawley rat liver S9 fraction after by SOS/umu assay relative to control; format: toxicity, organism-based; details: salmonella enterica subsp. enterica serovar typhimurium, read-out: FC

Compound `COc1ccc(C(O)CCN2CCN(c3ccccc3OC)CC2)cc1` (centres undefined) has a selectivity ratio [1] of 46, an IC50 (Plasmodium falciparum [2]) of 10.5 µM and a CC50 [3] of 371 µM. It also gave an IC50 (Plasmodium falciparum [4]) of 7.98 µM.
`COc1ccccc1N1CCN(CCC(O)c2ccccc2)CC1` (centres undefined) showed a selectivity ratio [1] of over 39, an IC50 (Plasmodium falciparum [2]) of 13.9 µM and a CC50 [3] of over 612 µM. For the same compound, the IC50 (Plasmodium falciparum [4]) was 15.7 µM.
Compound `OC(CCN1CC=C(c2ccc(F)cc2)CC1)c1ccc(Cl)cc1` (centres undefined) has a selectivity ratio [1] of 48, an IC50 (Plasmodium falciparum [2]) of 3.57 µM and a CC50 [3] of 110 µM. For the same compound, the IC50 (Plasmodium falciparum [4]) was 2.29 µM.
`COc1ccc(C(O)CCN2CC=C(c3ccc(F)cc3)CC2)c(OC)c1` (centres undefined) gave a selectivity ratio [1] of 10, an IC50 (Plasmodium falciparum [2]) of 24.1 µM and a CC50 [3] of 91.4 µM. The IC50 (Plasmodium falciparum [4]) was 9.48 µM.
In the case of `COc1ccccc1N1CCN(CCC(O)c2ccc(-c3ccccc3)cc2)CC1` (centres undefined), the selectivity ratio [1] is reported as 9, the IC50 (Plasmodium falciparum [2]) is reported as 7.25 µM and the CC50 [3] is reported as 24.4 µM. It also gave an IC50 (Plasmodium falciparum [4]) of 2.78 µM.
`OC(CCN1CC=C(c2ccc(F)cc2)CC1)c1ccc(F)c(Cl)c1` (centres undefined) gave a selectivity ratio [1] of 8, an IC50 (Plasmodium falciparum [2]) of 2.27 µM and a CC50 [3] of 54.1 µM. The IC50 (Plasmodium falciparum [4]) was 7.06 µM.
Work on `OC(CCN1CC=C(c2ccc(F)cc2)CC1)c1ccc(Br)cc1` (centres undefined) yielded a selectivity ratio [1] of 41, an IC50 (Plasmodium falciparum [2]) of 5.42 µM and a CC50 [3] of 109 µM. It also gave an IC50 (Plasmodium falciparum [4]) of 2.68 µM.
For `COC(=O)c1ccc(C(O)CCN2CC=C(c3ccc(F)cc3)CC2)cc1` (centres undefined), the fold induction at 0.004 mg/ml [5] was 0.8, the fold induction at 0.008 mg/ml [6] was 1 and the fold induction at 0.002 mg/ml [7] was 0.9. The viability at 0.001 mg/ml [8] was 110%, the viability at 0.004 mg/ml [9] was 99.4% and the viability at 0.016 mg/ml [10] was 103%. For the same compound, the viability at 0.001 mg/ml [11] was 124%, the viability at 0.002 mg/ml [12] was 103% and the viability at 0.008 mg/ml [13] was 97.5%. For the same compound, the viability at 0.031 mg/ml [14] was 94.4%, the fold induction at 0.016 mg/ml [15] was 1 and the fold induction at 0.004 mg/ml [16] was 0.9. For the same compound, the fold induction at 0.008 mg/ml [17] was 0.9, the viability at 0.031 mg/ml [18] was 138% and the fold induction at 0.031 mg/ml [19] was 0.7. For the same compound, the selectivity ratio [1] was 451, the viability at 0.008 mg/ml [20] was 104% and the fold induction at 0.002 mg/ml [21] was 1. The IC50 (Plasmodium falciparum [2]) was 10.5 µM, the viability at 0.016 mg/ml [22] was 89.4% and the viability at 0.002 mg/ml [23] was 109%. It also gave a viability at 0.004 mg/ml [24] of 101%, a CC50 [3] of 509 µM and a fold induction at 0.001 mg/ml [25] of 0.8. The fold induction at 0.016 mg/ml [26] was 1, the fold induction at 0.001 mg/ml [27] was 0.7 and the IC50 (Plasmodium falciparum [4]) was 1.13 µM. It also gave a fold induction at 0.031 mg/ml [28] of 0.9.
In the case of `OC(CCN1CC=C(c2ccc(F)cc2)CC1)c1ccccc1` (centres undefined), the selectivity ratio [1] is reported as 13, the IC50 (Plasmodium falciparum [2]) is reported as 10.6 µM and the CC50 [3] is reported as 121 µM. The IC50 (Plasmodium falciparum [4]) was 9.04 µM.
Compound `O=[N+]([O-])c1ccc(N2CCC(NCCC(O)c3ccc(F)c(F)c3)CC2)c(C(F)(F)F)c1` (centres undefined) has a selectivity ratio [1] of 25, an IC50 (Plasmodium falciparum [2]) of 0.67 µM and a CC50 [3] of 13.3 µM. The IC50 (Plasmodium falciparum [4]) was 0.53 µM.
